Assay outcomes: PubChem, Sanford-Burnham Center for Chemical Genomics
bIAP inh – bovine intestinal alkaline phosphatase inhibitors, primary screen, selectivity assay for TNAP inhibitor project, biochemical, bovine IAP, CDP-star luminescence | 190,000 tested, under 10 active | purified bovine IAP, 30 min | alkaline phosphatase, intestinal [Bos taurus] | inhibition, % at 20 µM;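 active = over 50% inhibition of intestinal alkaline phosphatase at 20 µM in the single-dose screen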
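Assay system – bovine IAP enzyme · Quantity – bovine IAP at 1/65,000,000 final dilution · Detection – CDP-star luminescence signal · Times – 30 min reaction at room temperature · Also added – CDP-star substrate at 30 µM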
mIAP inh – inhibitors of mouse IAP, primary screen, biochemical, luminescence, uHTS; inhibition, % at 10 µM; 330,000 tested, 0.2% active; AID 2806, 2010; purified mouse IAP, CDP-Star luminescence, 30 min; intestinal alkaline phosphatase [Mus musculus];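 active = inhibition of at least 40% at 10 µM in the primary screen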
hIAP inh – human IAP inhibitors, primary screen, biochemical, luminescence, uHTS | purified IAP, CDP-Star luminescence, 30 min | inhibition, % at 10 µM | 330,000 tested, 0.12% active | AID 2544, 2010;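 active = inhibition reaching a set limit with compound at 10 µM in the primary screen, cut at about 35% in these data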
Target sequence (P09923 whole entry, looked up): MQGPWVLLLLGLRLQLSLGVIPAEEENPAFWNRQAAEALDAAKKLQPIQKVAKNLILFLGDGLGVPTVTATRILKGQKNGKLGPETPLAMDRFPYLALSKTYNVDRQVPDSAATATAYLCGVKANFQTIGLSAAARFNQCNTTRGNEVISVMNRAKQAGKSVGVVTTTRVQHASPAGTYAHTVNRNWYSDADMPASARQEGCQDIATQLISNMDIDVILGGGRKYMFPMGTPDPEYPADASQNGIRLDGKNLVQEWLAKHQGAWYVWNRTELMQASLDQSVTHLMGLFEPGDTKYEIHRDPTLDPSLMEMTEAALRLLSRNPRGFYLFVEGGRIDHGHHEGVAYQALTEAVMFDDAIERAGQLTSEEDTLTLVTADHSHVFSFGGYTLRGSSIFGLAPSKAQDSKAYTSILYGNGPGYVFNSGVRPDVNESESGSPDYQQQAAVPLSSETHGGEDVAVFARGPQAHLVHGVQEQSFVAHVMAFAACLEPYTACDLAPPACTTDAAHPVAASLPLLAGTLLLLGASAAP
mIAP act – activators of mouse IAP, primary screen, biochemical, luminescence, uHTS; muIAP, CDP-Star luminescence, 30 min; hits give high values; 1 = vehicle-only enzyme signal, 0 = enzyme-free wells; activation factor at 10 µM; 330,000 tested, 0.24% active; AID 2805, 2010;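 active = activation factor of at least 2 at 20 µM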
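Assay system: mouse IAP enzyme; reagent: chemiluminescent substrate CDP-Star; dosing: test compounds delivered from DMSO solution; schedule: 30 min at room temperature; measured by: luminescence from enzymatic CDP-Star hydrolysis; controls: DMSO-only wells and no-enzyme negative control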
hIAP activ – human IAP activators, primary screen, biochemical, luminescence, uHTS; Intestinal-type alkaline phosphatase (Homo sapiens), P09923; purified human IAP, CDP-Star luminescence, 30 min; hits give high values; 1 = vehicle-only enzyme, 0 = enzyme-free background; activation factor at 10 µM; 330,000 tested, 0.16% active; AID 2524, 2010;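 active = activation factor of the enzyme at least 2-fold when tested at 20 µM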
bIAP act – bovine intestinal alkaline phosphatase activators, primary screen, biochemical, bovine IAP, CDP-star luminescence; 200,000 tested, 0.17% active; activation factor at 20 µM; AID 1016, 2008; purified bovine IAP, 30 min; hits give high values; fold of DMSO-control signal, blank-subtracted; alkaline phosphatase, intestinal [Bos taurus];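 active = activation factor of 2 or more at 20 µM, a signal rise over negative controls twice the positive control's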
hIAP act conf – human IAP activators, confirmation, biochemical, luminescence, single concentration, uHTS hits; shares compounds with hIAP activ; purified IAP, CDP-Star luminescence, 30 min; hits give low values; 880 tested, 10% active; AID 434926, 2010; activation (%Activity, negative = activation), % at 8.3 µM;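 active = at least twofold enzyme activation in any of six single-dose repeats, which the averaged readout prints as negative percent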
Hits are given with their value; – = inactive; · = no result given. Most compounds without a hit are left out; they make up all but 0.72% or so of the library.

SMILES	bIAP inh	mIAP inh	hIAP inh	mIAP act	hIAP activ	bIAP act	hIAP act conf
COc1cc(OC)cc(C(=O)NNC(=O)C(=O)Nc2cc(OC)c(Cl)cc2OC)c1	·	–	38.6	–	–	·	–
O=C(CCCc1ccccc1)Nc1ccnn1C1CCN(Cc2ccccc2)CC1	·	–	–	–	–	·	·
COC(=O)c1[nH]c2ccccc2c1NC(=O)CNC1CCCCC1	–	–	53	–	–	–	–
COc1ccc(CN2CCC(n3nccc3NC(=O)C3CCCC3)CC2)cc1	·	–	–	–	–	·	·
O=C(NC(=S)Nc1ccccc1N1CCCC1)c1ccccc1Br	·	–	–	–	–	·	·
O=C(NNC(=O)c1ccc2ccccc2c1O)Nc1ccc(F)cc1	·	–	–	–	–	·	·
COc1ccc(NC(=O)/C(C#N)=C\c2ccc(N3CCOCC3)o2)cc1	–	–	39	–	–	–	–
O=C(CSc1ncn[nH]1)NNC(=O)c1ccccc1	·	–	–	–	2.2	·	–
NC1=NN=C(N2N=C(c3ccc(Br)cc3)CC2(O)C(F)(F)F)n2ncnc2C1 (centres undefined)	–	–	–	–	2.6	–	–
CCOc1cccc(/C=N/NC(=O)c2cc(-c3cccn3C)n[nH]2)c1O	–	–	–	–	2.62	–	–
Cc1cccc(CC(Cc2nc3ccccc3[nH]2)c2nc3ccccc3[nH]2)c1 (centres undefined)	–	–	–	–	2.4	4.3	–
COC(=O)Nc1ccc(S(=O)(=O)Nc2ccc(O)cc2)cc1	–	–	–	–	–	2.4	·
Cc1ccc(S(=O)(=O)N2CC(C(=O)O)=CC[C@H]2c2ccc3c(c2)OCO3)cc1	·	–	–	–	–	·	·
Fc1cccc(NC(=S)NCCCN2CCOCC2)c1	–	–	–	–	–	–	·
CC(NC(=O)CN(c1cccc(C(F)(F)F)c1)S(=O)(=O)c1ccc(Cl)c([N+](=O)[O-])c1)c1ccccc1 (centres undefined)	–	–	–	–	–	–	·
CCOc1ccc(Br)cc1C1=NN(C(C)=O)C(c2ccc([N+](=O)[O-])s2)O1 (centres undefined)	·	–	–	–	–	·	·
CCCn1c(SCC(=O)NC2CCC(C)CC2)n[nH]c1=O (centres undefined)	·	–	–	–	–	·	·
S=C(NCc1cccs1)Nc1cc(Cl)cc(Cl)c1	·	–	–	4	–	·	·
CC(C)COc1ccc(CSCCNC(=S)Nc2ccccc2)cc1	–	–	–	2.4	–	–	·
Cn1c(N)c(C(=O)COC(=O)CSc2cccc3cccc(Cl)c23)c(=O)n(C)c1=O	–	–	–	–	–	–	·
CC(C)(C)OC(=O)NCCCCCNC(=O)c1[nH]cnc1C(=O)Nc1ccon1	·	–	–	–	2.05	·	–
Cc1nc2ccccn2c1C(=O)NNC(=S)Nc1ccc(Cl)cc1	–	–	–	–	–	–	·
O=C(Nc1ccccc1)c1ccc(S(=O)(=O)Nc2cccc(O)c2)cc1	·	–	40	–	–	·	–
CCN(CC(=O)NCc1ccc(Cl)cc1)C(=O)c1ccc(S(=O)(=O)NCc2ccco2)cc1	·	–	–	–	–	·	·
O=C(Nc1cccc(Cl)c1)N1CCCCCC1	·	–	38.1	–	–	·	–
Cc1ccccc1NC(=O)Cn1nc(C)n2cccc2c1=O	·	–	–	–	–	·	·
Cc1nc2c3cnn(-c4ccc(C)c(C)c4)c3ncn2n1	–	–	74.4	–	–	–	–
Cc1ccc(S(=O)(=O)NCCC(=O)NNC(=O)COc2ccc(Br)cc2)cc1C	·	–	–	–	2.5	·	–
Cc1ccc(NS(=O)(=O)c2ccc(/C=C/C(=O)O)cc2)cc1Cl	–	–	–	–	–	–	·
